Measured values reported in paper PMC2669315 (Bioorganic & medicinal chemistry, 2008).

Key:
[1] = test system: Hsp90 client proteins Her2, Raf-1, and Akt; test: Western blot analysis of Hsp90 client protein degradation in MCF-7 cells; format: cell-based, human; conditions: for IC50: Homo sapiens, MCF7, 24 h, read-out: Hsp90 client protein degradation IC50s; for degradation of Hsp90 client proteins (Her2, Raf-1, Akt) / effect on actin (non Hsp90-dependent protein): MCF-7 cells, 24 h, western blot
Outline: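 MCF-7 cells were seeded at 1×10^6 per dish and left to attach overnight. Test compound was added at varying concentrations and incubated 24 h at 37 °C, 5% CO2. Cells were then harvested and client protein levels analysed by western blot using a previously reported method.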

[2] = test system: Hsp90; format: biochemical, rabbit
[3] = test system: MCF-7 cells; test: Anti-proliferation assay; format: cell-based, human
Outline: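 MCF-7 cells were grown in 1:1 DMEM:Ham's F-12 with non-essential amino acids, 2 mM L-glutamine, penicillin/streptomycin and 10% FBS, at 37 °C and 5% CO2. They were seeded at 2000/well and left to attach overnight. Test compound was added at varying concentrations in DMSO (1% final) for 72 hr. Viable cells were measured by MTS/PMS and normalised to 1% DMSO wells as 100% proliferation.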

[4] = test system: Her2; test: Her2 ELISA in SKBr3 cells; format: cell-based, human; conditions: for fold decrease in Her2 degradative activity for meta substituents: meta chloro or methoxy substituent on the benzamide
Outline: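 SKBr3 cells were grown as for the proliferation assay, seeded at 3000/well, attached overnight, then given test compound at varying concentrations for 24 hr. Cells were washed with ice-cold PBS/1% Tween and fixed in -20 °C methanol (10 min, 4 °C), then blocked 1 hr in 5% BSA/PBST at rt. Rabbit anti-Her2 (1:500) went on overnight at 4 °C, then HRP anti-rabbit IgG (1:1000) for 2 hr at rt. Read-out was chemiluminescence on a luminometer.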

[5] = test system: Hsp90; conditions: assay validation; cited from earlier work

CC(=O)NC1=C(c2ccc(Cl)cc2)C(=O)c2ccccc2C1=O [Compound 3g]
IC50 [1]: 10 to 20 µM
degradation of Hsp90 client proteins (Her2, Raf-1, Akt) [1]: induced the degradation of these client proteins in a concentration-dependent manner
effect on actin (non Hsp90-dependent protein) [1]: no similar effects on actin

COc1ccc(C2=C(NC(=O)c3ccc(OC)c(-c4cccc(OC)c4)c3)C(=O)c3ccccc3C2=O)cc1 [Compound 11, 3’,6-dimethoxy-N-(3-(4-methoxyphenyl)-1,4-dioxo-1,4-dihydronaphthalen-2-yl)biphenyl-3-carboxamide]
inhibition of luciferase refolding (in words) [2]: unable to inhibit luciferase refolding

COc1cccc(-c2cc(C(=O)NC3=C(Cl)C(=O)c4ccccc4C3=O)ccc2OC)c1 [Compound 12]
IC50 [1]: 10 to 20 µM
degradation of Hsp90 client proteins (Her2, Raf-1, Akt) [1]: induced the degradation of these client proteins in a concentration-dependent manner
effect on actin (non Hsp90-dependent protein) [1]: no similar effects on actin
IC50 ([3]; Homo sapiens, MCF7, read-out: anti-proliferative activity IC50): 1.7 to 3 µM
inhibition of luciferase refolding (in words) [2]: low micromolar activity

COc1ccc(C2=C(NC(=O)c3ccccc3Cl)C(=O)c3ccccc3C2=O)cc1 [Compound 13a]
IC50 [1]: 5 to 10 µM
degradation of Hsp90 client proteins (Her2, Raf-1, Akt) [1]: induced the degradation of these client proteins in a concentration-dependent manner
effect on actin (non Hsp90-dependent protein) [1]: no similar effects on actin

COc1ccc(C2=C(NC(=O)c3cccc(Cl)c3)C(=O)c3ccccc3C2=O)cc1 [Compound 13b]
fold decrease in Her2 degradative activity for meta substituents [4]: 6 fold

COc1ccc(C2=C(NC(=O)c3cccc(OC)c3)C(=O)c3ccccc3C2=O)cc1 [Compound 13e]
fold decrease in Her2 degradative activity for meta substituents [4]: 15 fold

COc1ccc(C2=C(NC(=O)c3cccc4ccccc34)C(=O)c3ccccc3C2=O)cc1 [Compound 13g]
fold decrease in Her2 activity compared to the corresponding benzamide (4d) ([4]; vs 4d): 3 fold

COc1ccc(C2=C(NC(=O)c3ccc4ccccc4c3)C(=O)c3ccccc3C2=O)cc1 [Compound 13h]
Her2 degradative activity (in words) [4]: complete loss of Her2 degradative activity

COc1ccc(C2=C(NC(=O)C3CCCCC3)C(=O)c3ccccc3C2=O)cc1 [Compound 13i]
inhibition of luciferase refolding (in words) [2]: low micromolar activity

CC(=O)C1=C(c2ccccc2)C(=O)c2ccccc2C1=O [HTS1]
fold greater anti-proliferative activity against MCF-7 cells compared to SKBr3 cells ([3]; MCF-7 vs SKBr3): 4 fold

CO[C@@H]1[C@@H](OC(N)=O)[C@@H](O)[C@H](Oc2ccc3c(O)c(NC(=O)c4ccc(O)c(CC=C(C)C)c4)c(=O)oc3c2C)OC1(C)C [novobiocin]
reduction of luciferase renaturation by known Hsp90 inhibitors [5]: significantly reduce the renaturation of luciferase
